Laboratory results taken from ChEMBL document CHEMBL5653622 (Oncotarget, 2016).
Activity calls are given as the source filed them. No cut-off for these calls is given here.

Tests used:
[1] = Cmax in BALB/C mouse plasma at 10 mg/kg, iv by LC/MS-MS analysis; assay type: ADME, organism-based
Summary of the method: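 Female BALB/c mice received a single 10mg/kg bolus i.v. or p.o. Plasma (and spleen homogenate) extracted with methanol containing internal standards. Concentrations were measured by LC/MS-MS and PK parameters calculated with modelling software.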

[2] = biological target: Mitogen-activated protein kinase 14 (Homo sapiens) (UniProt Q16539); experiment: Inhibition of human p38a MAPK assessed as remaining activity at 10 uM in presence of ATP by radiometric kinase assay relative to control
[3] = biological target: Mitogen-activated protein kinase 12 (Homo sapiens) (UniProt P53778); experiment: Inhibition of human p38g MAPK assessed as remaining activity at 10 uM in presence of ATP by radiometric kinase assay relative to control
Mitogen-activated protein kinase 12 (Homo sapiens), sequence (P53778 whole entry): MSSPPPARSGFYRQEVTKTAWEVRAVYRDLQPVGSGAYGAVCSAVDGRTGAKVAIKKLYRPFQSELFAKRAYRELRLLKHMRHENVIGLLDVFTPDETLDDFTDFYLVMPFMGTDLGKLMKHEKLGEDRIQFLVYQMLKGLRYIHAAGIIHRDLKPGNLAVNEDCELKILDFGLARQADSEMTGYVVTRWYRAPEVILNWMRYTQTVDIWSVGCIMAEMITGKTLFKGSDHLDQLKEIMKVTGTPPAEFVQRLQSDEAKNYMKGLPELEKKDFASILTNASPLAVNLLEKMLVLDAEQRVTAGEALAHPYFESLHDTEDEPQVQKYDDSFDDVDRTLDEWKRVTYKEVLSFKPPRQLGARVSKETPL

[4] = biological target: Rho-associated protein kinase 2 (Homo sapiens) (UniProt O75116); experiment: Inhibition of human ROCK2 assessed as remaining activity at 10 uM in presence of ATP by radiometric kinase assay relative to control
Rho-associated protein kinase 2 (Homo sapiens), sequence (O75116 whole entry, looked up): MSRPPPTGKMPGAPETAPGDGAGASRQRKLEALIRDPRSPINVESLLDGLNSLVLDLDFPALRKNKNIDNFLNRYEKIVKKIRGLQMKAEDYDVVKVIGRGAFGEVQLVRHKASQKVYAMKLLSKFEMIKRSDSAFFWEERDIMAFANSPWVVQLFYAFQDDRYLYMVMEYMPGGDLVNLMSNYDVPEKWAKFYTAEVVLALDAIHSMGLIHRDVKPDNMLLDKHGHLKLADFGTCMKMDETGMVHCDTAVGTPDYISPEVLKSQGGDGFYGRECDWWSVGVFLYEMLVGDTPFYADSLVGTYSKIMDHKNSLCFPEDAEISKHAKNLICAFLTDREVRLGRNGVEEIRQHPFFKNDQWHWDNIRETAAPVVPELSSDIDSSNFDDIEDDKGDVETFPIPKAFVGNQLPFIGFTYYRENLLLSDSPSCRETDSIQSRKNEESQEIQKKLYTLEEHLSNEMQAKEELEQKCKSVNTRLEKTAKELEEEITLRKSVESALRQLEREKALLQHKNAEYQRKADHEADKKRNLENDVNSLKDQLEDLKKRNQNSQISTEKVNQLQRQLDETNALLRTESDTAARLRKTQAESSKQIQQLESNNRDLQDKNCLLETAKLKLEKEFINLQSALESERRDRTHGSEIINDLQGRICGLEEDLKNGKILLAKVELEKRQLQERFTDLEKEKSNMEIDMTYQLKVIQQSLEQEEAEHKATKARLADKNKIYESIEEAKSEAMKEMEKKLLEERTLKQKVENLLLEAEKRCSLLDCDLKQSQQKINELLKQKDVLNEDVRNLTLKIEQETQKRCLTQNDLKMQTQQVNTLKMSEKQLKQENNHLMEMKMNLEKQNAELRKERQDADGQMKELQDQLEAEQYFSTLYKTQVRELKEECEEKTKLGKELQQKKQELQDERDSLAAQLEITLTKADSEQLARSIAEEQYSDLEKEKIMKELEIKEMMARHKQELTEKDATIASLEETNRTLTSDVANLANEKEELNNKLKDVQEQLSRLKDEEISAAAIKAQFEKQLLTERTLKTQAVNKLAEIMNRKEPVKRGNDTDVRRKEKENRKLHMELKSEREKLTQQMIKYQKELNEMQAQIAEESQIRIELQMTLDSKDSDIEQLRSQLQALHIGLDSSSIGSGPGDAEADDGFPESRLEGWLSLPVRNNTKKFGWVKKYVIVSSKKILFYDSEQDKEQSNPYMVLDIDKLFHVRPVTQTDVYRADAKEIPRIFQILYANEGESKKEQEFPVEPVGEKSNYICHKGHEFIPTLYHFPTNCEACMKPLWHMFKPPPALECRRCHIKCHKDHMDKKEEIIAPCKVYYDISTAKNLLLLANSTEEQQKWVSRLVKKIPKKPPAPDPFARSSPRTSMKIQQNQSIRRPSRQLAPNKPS

[5] = biological target: Serine/threonine-protein kinase 33 (Homo sapiens) (UniProt Q9BYT3); experiment: Inhibition of human STK33 assessed as remaining activity at 10 uM in presence of ATP by radiometric kinase assay relative to control
Serine/threonine-protein kinase 33 (Homo sapiens), sequence (Q9BYT3 whole entry, looked up): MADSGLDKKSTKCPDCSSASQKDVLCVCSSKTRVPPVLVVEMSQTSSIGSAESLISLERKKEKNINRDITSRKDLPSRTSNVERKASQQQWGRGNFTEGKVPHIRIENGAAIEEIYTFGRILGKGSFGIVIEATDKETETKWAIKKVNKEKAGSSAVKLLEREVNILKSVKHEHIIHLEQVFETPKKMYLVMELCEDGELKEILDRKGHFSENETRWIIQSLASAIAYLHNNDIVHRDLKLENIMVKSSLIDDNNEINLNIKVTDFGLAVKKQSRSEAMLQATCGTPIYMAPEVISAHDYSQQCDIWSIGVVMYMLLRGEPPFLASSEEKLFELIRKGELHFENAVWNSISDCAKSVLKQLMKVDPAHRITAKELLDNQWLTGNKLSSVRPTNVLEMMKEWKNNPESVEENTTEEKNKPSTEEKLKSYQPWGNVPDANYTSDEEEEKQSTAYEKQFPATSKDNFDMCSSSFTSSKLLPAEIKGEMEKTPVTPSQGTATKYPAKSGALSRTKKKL

[6] = biological target: Glycogen synthase kinase-3 beta (Homo sapiens) (UniProt P49841); experiment: Inhibition of human GSK3b assessed as remaining activity at 10 uM in presence of ATP by radiometric kinase assay relative to control
[7] = biological target: Serine/threonine-protein kinase PLK1 (Homo sapiens) (UniProt P53350); experiment: Inhibition of human PLK1 assessed as remaining activity at 10 uM in presence of ATP by radiometric kinase assay relative to control
Serine/threonine-protein kinase PLK1 (Homo sapiens), sequence (P53350 whole entry): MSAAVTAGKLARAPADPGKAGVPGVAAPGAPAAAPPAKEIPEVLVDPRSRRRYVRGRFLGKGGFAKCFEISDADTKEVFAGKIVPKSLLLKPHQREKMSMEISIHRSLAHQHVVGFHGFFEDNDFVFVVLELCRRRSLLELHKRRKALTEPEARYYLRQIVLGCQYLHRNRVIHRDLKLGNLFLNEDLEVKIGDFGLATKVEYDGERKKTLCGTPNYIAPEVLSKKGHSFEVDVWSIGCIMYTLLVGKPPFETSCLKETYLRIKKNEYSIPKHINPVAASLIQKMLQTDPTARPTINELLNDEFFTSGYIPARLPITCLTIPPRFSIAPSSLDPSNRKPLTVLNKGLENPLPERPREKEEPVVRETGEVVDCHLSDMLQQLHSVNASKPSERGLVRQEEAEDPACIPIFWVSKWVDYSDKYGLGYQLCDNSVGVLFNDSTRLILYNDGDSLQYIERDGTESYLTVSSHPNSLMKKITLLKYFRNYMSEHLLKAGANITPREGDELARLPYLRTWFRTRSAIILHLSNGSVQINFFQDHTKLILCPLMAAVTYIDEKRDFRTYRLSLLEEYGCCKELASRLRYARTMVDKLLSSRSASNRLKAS

[8] = biological target: Aurora kinase A (Homo sapiens) (UniProt O14965); experiment: Inhibition of human AuroraA assessed as remaining activity at 10 uM in presence of ATP by radiometric kinase assay relative to control
Aurora kinase A (Homo sapiens), sequence (O14965 whole entry): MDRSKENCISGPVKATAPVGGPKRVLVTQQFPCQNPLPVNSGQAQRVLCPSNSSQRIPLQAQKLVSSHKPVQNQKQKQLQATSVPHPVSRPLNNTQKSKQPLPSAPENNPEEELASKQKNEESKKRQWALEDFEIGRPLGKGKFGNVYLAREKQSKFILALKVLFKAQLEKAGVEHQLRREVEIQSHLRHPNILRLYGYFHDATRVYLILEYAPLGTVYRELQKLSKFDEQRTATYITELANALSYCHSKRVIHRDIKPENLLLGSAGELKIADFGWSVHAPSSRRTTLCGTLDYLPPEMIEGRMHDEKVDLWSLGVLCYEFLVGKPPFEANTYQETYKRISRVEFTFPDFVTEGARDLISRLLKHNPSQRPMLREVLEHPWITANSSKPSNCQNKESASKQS

[9] = biological target: Serine/threonine-protein kinase pim-3 (Homo sapiens) (UniProt Q86V86); experiment: Inhibition of human PIM3 assessed as remaining activity at 10 uM in presence of ATP by radiometric kinase assay relative to control
[10] = biological target: Testis-specific serine/threonine-protein kinase 1 (Homo sapiens) (UniProt Q9BXA7); experiment: Inhibition of human TSSK1 assessed as remaining activity at 10 uM in presence of ATP by radiometric kinase assay relative to control
[11] = biological target: Tyrosine-protein kinase CSK (Homo sapiens) (UniProt P41240); experiment: Inhibition of human CSK assessed as remaining activity at 10 uM in presence of ATP by radiometric kinase assay relative to control
[12] = biological target: Tyrosine-protein kinase BTK (Homo sapiens) (UniProt Q06187); experiment: Inhibition of human BTK assessed as remaining activity at 10 uM in presence of ATP by radiometric kinase assay relative to control
[13] = biological target: Tyrosine-protein kinase ZAP-70 (Homo sapiens) (UniProt P43403); experiment: Inhibition of human ZAP70 assessed as remaining activity at 10 uM in presence of ATP by radiometric kinase assay relative to control
[14] = biological target: Proto-oncogene tyrosine-protein kinase Src (Homo sapiens) (UniProt P12931); experiment: Inhibition of human Src assessed as remaining activity at 10 uM in presence of ATP by radiometric kinase assay relative to control
Proto-oncogene tyrosine-protein kinase Src (Homo sapiens), sequence (P12931 2-536 limits assumed): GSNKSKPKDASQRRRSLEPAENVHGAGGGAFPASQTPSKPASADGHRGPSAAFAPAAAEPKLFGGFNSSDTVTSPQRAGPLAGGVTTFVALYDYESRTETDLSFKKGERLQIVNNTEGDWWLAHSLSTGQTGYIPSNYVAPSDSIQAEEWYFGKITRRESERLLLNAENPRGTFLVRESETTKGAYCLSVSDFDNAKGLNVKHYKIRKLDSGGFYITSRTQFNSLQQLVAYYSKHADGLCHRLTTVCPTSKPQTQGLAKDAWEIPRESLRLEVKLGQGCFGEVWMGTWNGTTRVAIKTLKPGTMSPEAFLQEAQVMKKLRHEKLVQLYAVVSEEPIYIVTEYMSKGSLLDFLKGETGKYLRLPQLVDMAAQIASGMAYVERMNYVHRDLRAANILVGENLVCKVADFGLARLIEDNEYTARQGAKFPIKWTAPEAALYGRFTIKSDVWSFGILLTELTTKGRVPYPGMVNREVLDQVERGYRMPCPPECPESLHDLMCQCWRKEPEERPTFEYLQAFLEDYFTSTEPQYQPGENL

HT-29 [15] = experiment: Induction of cell cycle arrest in human HT-29 cells assessed as accumulation of cells at S phase at 0.5 uM incubated for 24 hrs by BrdU and PI staining based flow cytometry analysis; assay type: functional
Summary of the method: (§1)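 HT29 cells exposed for 24h, stained with bromodeoxyuridine and propidium iodide, and cell-cycle distribution measured by flow cytometry.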

HT-29 [16] = experiment: Induction of cell cycle arrest in etoposide induced human HT-29 cells assessed as decrease in accumulation of cells at G2/M phase at 1 to 5 uM incubated for 24 hrs by BrdU and PI staining based flow cytometry analysis; assay type: functional; conditions: dose 1-5 µM; summary of the method: as §1
Mus musculus = experiment: In vivo inhibition of CHK1 in CRTac:Ncr-Fox1 mouse xenografted with human HT-29 cells assessed as reduction of phosphorylation of CDK1 on Y15 at 100 mg/kg, po administered for 24 hrs by Western blotting analysis; assay type: functional, organism-based
Summary of the method: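 HT29 s.c. xenografts in female athymic nude mice. Single gemcitabine dose 100mg/kg i.v. on day 0, then one inhibitor dose 50 or 100mg/kg p.o. (DPTW vehicle) 24h later. Tumors taken 24h after the last dose, western blotted, and signals quantified by normalizing to GAPDH.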

[17] = Toxicity in Emu-Myc driven transgenic mouse transplant model of B-cell lymphoma assessed as reduction in weight of the brachial/axillary lymph nodes at 150 mg/kg, po administered for 9 days; assay type: organism-based; conditions: in vivo, 216 h, time 9 day
[18] = Toxicity in Emu-Myc driven transgenic mouse transplant model of B-cell lymphoma assessed as increase in weight of spleen at 150 mg/kg, po administered for 9 days; assay type: organism-based; conditions: in vivo, 216 h, time 9 day
[19] = Toxicity in Emu-Myc driven transgenic mouse transplant model of B-cell lymphoma assessed as change in body weight at 150 mg/kg, po administered for 9 days; assay type: organism-based; conditions: in vivo, 216 h, time 9 day
[20] = biological target: Serine/threonine-protein kinase D1 (Homo sapiens, UniProt Q15139); experiment: Inhibition of PRKD1 (unknown origin) by 33P radiometric kinase assay
Serine/threonine-protein kinase D1, sequence (Q15139 whole entry): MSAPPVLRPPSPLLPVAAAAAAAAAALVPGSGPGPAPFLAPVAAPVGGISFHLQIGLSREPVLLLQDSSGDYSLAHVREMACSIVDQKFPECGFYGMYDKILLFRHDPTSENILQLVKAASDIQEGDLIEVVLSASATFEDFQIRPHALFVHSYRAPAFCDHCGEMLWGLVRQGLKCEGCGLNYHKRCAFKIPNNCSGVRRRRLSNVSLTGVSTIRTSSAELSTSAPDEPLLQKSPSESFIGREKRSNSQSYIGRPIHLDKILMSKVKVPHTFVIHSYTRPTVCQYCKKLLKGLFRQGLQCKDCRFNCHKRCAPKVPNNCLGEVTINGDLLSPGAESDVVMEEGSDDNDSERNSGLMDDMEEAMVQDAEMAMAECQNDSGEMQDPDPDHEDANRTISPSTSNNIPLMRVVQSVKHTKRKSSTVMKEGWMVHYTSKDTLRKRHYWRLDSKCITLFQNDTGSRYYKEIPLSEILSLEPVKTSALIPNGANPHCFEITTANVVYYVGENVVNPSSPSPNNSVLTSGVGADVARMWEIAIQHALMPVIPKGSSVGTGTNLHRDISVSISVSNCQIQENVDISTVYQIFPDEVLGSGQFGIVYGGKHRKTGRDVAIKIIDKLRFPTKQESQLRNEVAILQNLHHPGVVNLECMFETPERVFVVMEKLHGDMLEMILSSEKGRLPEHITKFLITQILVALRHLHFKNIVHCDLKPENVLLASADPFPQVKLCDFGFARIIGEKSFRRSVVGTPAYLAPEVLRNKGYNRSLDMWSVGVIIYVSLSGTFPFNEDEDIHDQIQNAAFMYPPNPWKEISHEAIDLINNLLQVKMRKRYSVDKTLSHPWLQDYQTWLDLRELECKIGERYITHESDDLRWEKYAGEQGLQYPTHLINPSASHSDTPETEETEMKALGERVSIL

With `N#Cc1cnc(Nc2cc(NC[C@H]3CNCCO3)c(C(F)(F)F)cn2)cn1` [SRA-737] the Cmax [1] was 4 µM, the Activity [2] was 120% and the Activity [3] was 95%. The Activity [4] was 95%, the Activity [5] was 39% and the Activity [6] was 47%. It also gave an Activity [7] of 103%, an Activity [8] of 75% and an Activity [9] of 36%. It also gave an Activity [10] of 53%, an Activity [11] of 82% and an Activity [12] of 72%. The Activity [13] was 93%, the Activity [14] was 93% and the Activity (HT-29 [15]) was “Active”. For the same compound, the Activity (HT-29 [16]) was “Active”, the Activity (Mus musculus) was “Active” and the Activity [17] was “Toxic”. For the same compound, the Activity [18] was “Toxic”, the Activity [19] was “Non-Toxic” and the IC50 [20] was 298 nM.
